Shown are actives, neighbours in structure and some others; about 2.5% of the full set was active somewhere.
PMI activator: phosphomannose isomerase (human) activation; P34949; purified human PMI, coupled resazurin fluorescence, 20 min; stronger effect = higher value; 1 = vehicle control, 0 substrate-free wells; activation factor at 20 µM; 190,000 compounds, 0.005% hits; AID 1214;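 active = activation factor of 2 or more at 20 µM, relative to plate controls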
Target sequence (P34949 whole entry, looked up): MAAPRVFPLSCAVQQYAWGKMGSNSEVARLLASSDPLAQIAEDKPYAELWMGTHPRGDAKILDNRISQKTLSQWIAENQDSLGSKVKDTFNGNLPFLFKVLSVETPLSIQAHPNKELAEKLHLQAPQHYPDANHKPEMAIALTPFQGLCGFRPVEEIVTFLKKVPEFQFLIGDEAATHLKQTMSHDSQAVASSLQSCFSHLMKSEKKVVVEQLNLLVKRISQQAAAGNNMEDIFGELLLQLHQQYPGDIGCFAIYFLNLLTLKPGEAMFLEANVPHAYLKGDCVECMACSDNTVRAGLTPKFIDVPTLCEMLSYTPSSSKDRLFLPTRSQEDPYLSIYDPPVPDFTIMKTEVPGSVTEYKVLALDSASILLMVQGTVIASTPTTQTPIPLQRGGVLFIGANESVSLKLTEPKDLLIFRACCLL
Diaphorase inh: counter-screen for diaphorase-based assays: diaphorase inhibitors and chemical oxidizers; diaphorase resazurin-to-resorufin fluorescence, NADH, 16 min; bacterial (C. kluyveri) enzyme, not human; 190,000 compounds, 0.69% hits; inhibition, % at 20 µM; AID 1217;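 active = primary screen inhibition at 20 µM above a set limit, cut at about 50% in these data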
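Detection: fluorescence of resorufin formed from resazurin, Ex 544/Em 590 nm; test system: Clostridium kluyveri diaphorase enzyme; amount: 0.14 U/mL diaphorase, enzyme working solution; times: 16-min room-temperature incubation before reading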
Diaph act CS: counter-screen for diaphorase-based assays: diaphorase activators and chemical reducers; Diaphorase/resazurin coupled assay, resorufin fluorescence, 16 min; stronger effect = higher value; 1 = vehicle wells, 0 = NADH-free wells; activation factor at 20 µM; 190,000 compounds, 0.005% hits; AID 1229;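 active = diaphorase activity raised at least twofold by the compound at 20 µM; inactive = activation factor below 2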
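Material: purified diaphorase enzyme from Clostridium kluyveri; Also added: 0.114 mM NADH and 0.1 mM resazurin, final amounts; Doses: single compound dose of 20 µM, 1% DMSO final; Times: 16 min enzyme reaction, ambient temperature; Detection: resorufin fluorescence, excitation 544 nm, emission 590 nm; Measure: increased resorufin signal from activators or reducing compounds.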
PMI act satM6P: activators of human phosphomannose isomerase at near-saturating mannose 6-phosphate; AID 1216; coupled PMI enzyme assay, resazurin fluorescence, 20 min; stronger effect = higher value; 1 = untreated enzyme, 0 = substrate-free blank; activation factor at 20 µM; 190,000 compounds, 0.34% hits;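 active = activation factor of 2 or more at 20 µM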
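assay system = human phosphomannose isomerase with PGI, G6PDH, diaphorase coupling enzymes | quantity = 15 ng/mL PMI | incubation = enzyme reaction with compound 20 min at room temperature | medium = HEPES pH 7.4 buffer with MgCl2 and Tween-20 | compound dosing = one concentration, 20 µM, in 1% DMSO | measured by = Diaphorase-driven resazurin-to-resorufin fluorescence, excitation 544, emission 590 nm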
FLuc stim CS: affects firefly luciferase, flagging false hits in luciferase stimulation screens; activation factor at 10 µM; ATPlite luciferase biochemical, luminescence, 10 min; 0 = ATP-free wells, 1 = DMSO control; 200,000 tested, under 10 active; AID 1027;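 active = luciferase activation factor, scaled between plate controls, of at least 2 with compound at 10 µM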
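Assay system: Luciferase/luciferin detection reagent, cell-free biochemical luciferase assay / Read-out: luciferase activation / Benchmarks: No-ATP low control, compound-free enzyme-plus-ATP high control / Medium: PBS buffer for ATP / Detection: luminescence measurement of luciferase light output / Schedule: 10 min at ambient temperature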
FLuc inhib CS: inhibits firefly luciferase, flagging false hits in luciferase inhibition screens; ATPLite firefly luciferase biochemical luminescence, 10 min; inhibition, % at 10 µM; 200,000 compounds, 1.5% hits; AID 1006;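 active = inhibition above about 50% when tested at 10 µM, limit read from the data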
A number is an active result.

For Clc1ccc(-n2ncc3c(N4CCCC4)ncnc32)cc1 the results were PMI activator inactive, Diaphorase inh inactive, Diaph act CS inactive, PMI act satM6P inactive, FLuc stim CS inactive and FLuc inhib CS 75.
COc1cccc(C(=O)NCCSc2ccc(F)cc2)c1 was read as PMI activator inactive, Diaphorase inh 56, Diaph act CS inactive, PMI act satM6P inactive, FLuc stim CS inactive and FLuc inhib CS inactive.
For COc1cc(/C=C\C(=O)NCc2ccc3c(c2)cc(C)n3C)cc(OC)c1OC the results were PMI activator inactive, Diaphorase inh inactive, Diaph act CS inactive, PMI act satM6P inactive, FLuc stim CS inactive and FLuc inhib CS inactive.
Screening O=C(CC1Nc2ccccc2NC1=O)NCCc1ccccc1 (configuration not stated) returned PMI activator inactive, Diaphorase inh inactive, Diaph act CS inactive, PMI act satM6P inactive, FLuc stim CS inactive and FLuc inhib CS inactive.
Screening CCOCCCNC(=S)NCCCNc1nc2c(C)cc(C)cc2cc1C#N returned PMI activator inactive, Diaphorase inh inactive, Diaph act CS inactive, PMI act satM6P 2.1, FLuc stim CS inactive and FLuc inhib CS inactive.
`CCOC(=O)Cc1ccc(NC(=O)c2ccc(C(C)(C)C)cc2)cc1` gave PMI activator inactive, Diaphorase inh inactive, Diaph act CS inactive, PMI act satM6P inactive, FLuc stim CS inactive and FLuc inhib CS 54.
For Cc1cc(C)cc(C(=O)Nc2ccc(N3CCN(S(C)(=O)=O)CC3)cc2)c1 the results were PMI activator inactive, Diaphorase inh inactive, Diaph act CS inactive, PMI act satM6P inactive, FLuc stim CS inactive and FLuc inhib CS inactive.
Screening O=C(/C=C/c1ccccc1)N/C(=C/c1ccccc1)C(=O)Nc1cccc(C(=O)O)c1 returned PMI activator inactive, Diaphorase inh inactive, Diaph act CS inactive, PMI act satM6P inactive, FLuc stim CS inactive and FLuc inhib CS inactive.
CC(=O)N1CCN(c2ccc(NCc3ccc(C)s3)cc2)CC1 was read as PMI activator inactive, Diaphorase inh inactive, Diaph act CS inactive, PMI act satM6P inactive, FLuc stim CS inactive and FLuc inhib CS inactive.
Screening COc1ccc(/C(C)=N\NC(=O)c2ccc3c(c2)OCO3)cc1OC returned PMI activator inactive, Diaphorase inh inactive, Diaph act CS inactive, PMI act satM6P inactive, FLuc stim CS inactive and FLuc inhib CS inactive.
Cc1sc2nc[nH]c(=S)c2c1-c1ccccc1 was read as PMI activator inactive, Diaphorase inh 82, Diaph act CS inactive, PMI act satM6P inactive, FLuc stim CS inactive and FLuc inhib CS inactive.
`O=C(Nc1ccc2c(c1)OCO2)c1cncc(Br)c1` gave PMI activator inactive, Diaphorase inh inactive, Diaph act CS inactive, PMI act satM6P inactive, FLuc stim CS inactive and FLuc inhib CS inactive.
`Cc1ccc(CNc2ccc(N3CCOCC3)cc2)s1` gave PMI activator inactive, Diaphorase inh inactive, Diaph act CS inactive, PMI act satM6P inactive, FLuc stim CS inactive and FLuc inhib CS 73.
CCC(=O)NC(c1cccs1)c1ccc2cccnc2c1O (configuration not stated) was read as PMI activator inactive, Diaphorase inh 58, Diaph act CS inactive, PMI act satM6P inactive, FLuc stim CS inactive and FLuc inhib CS inactive.
For O=C(CC1Nc2ccccc2NC1=O)c1ccccc1 (configuration not stated) the results were PMI activator inactive, Diaphorase inh inactive, Diaph act CS inactive, PMI act satM6P inactive, FLuc stim CS inactive and FLuc inhib CS 54.3.
For Cc1ccc(-n2c(C)cc(C(=O)CSc3nnnn3C)c2C)cc1 the results were PMI activator inactive, Diaphorase inh inactive, Diaph act CS inactive, PMI act satM6P inactive, FLuc stim CS inactive and FLuc inhib CS inactive.
`COC(=O)c1ccc(COc2ccccc2/C=C(\C#N)C(=O)Nc2c(C)cccc2C)cc1` gave PMI activator inactive, Diaphorase inh inactive, Diaph act CS inactive, PMI act satM6P inactive, FLuc stim CS inactive and FLuc inhib CS inactive.
Screening COC(=O)C1C(=O)c2c([nH]c(C(=O)OC3CCCC3)c2C)CC1C (configuration not stated) returned PMI activator inactive, Diaphorase inh inactive, Diaph act CS inactive, PMI act satM6P inactive, FLuc stim CS inactive and FLuc inhib CS 55.5.
`O=C(O)c1cc(/C=C/c2ccc(N3CCOCC3)cc2)nc2ccccc12` gave PMI activator inactive, Diaphorase inh inactive, Diaph act CS inactive, PMI act satM6P inactive, FLuc stim CS inactive and FLuc inhib CS 97.
For CCN(CC)C(=O)CSc1nc2c(sc(=S)n2Cc2ccco2)c(=O)n1-c1ccccc1 the results were PMI activator inactive, Diaphorase inh 51, Diaph act CS inactive, PMI act satM6P inactive, FLuc stim CS inactive and FLuc inhib CS inactive.
`Cc1cc(NC(=O)c2ccc(Cl)cc2)no1` gave PMI activator inactive, Diaphorase inh inactive, Diaph act CS inactive, PMI act satM6P inactive, FLuc stim CS inactive and FLuc inhib CS 59.
For COc1ccc(/C=C/c2nc3ccccc3n2C)cc1 the results were PMI activator inactive, Diaphorase inh inactive, Diaph act CS inactive, PMI act satM6P inactive, FLuc stim CS inactive and FLuc inhib CS 97.1.
C=CCOC(=O)C1=C(C)N(C)C(=O)NC1c1cc2c(cc1Br)OCO2 (configuration not stated) was read as PMI activator inactive, Diaphorase inh inactive, Diaph act CS inactive, PMI act satM6P inactive, FLuc stim CS inactive and FLuc inhib CS inactive.
Screening Cc1cc(=S)cc(C)n1CCO returned PMI activator inactive, Diaphorase inh inactive, Diaph act CS inactive, PMI act satM6P 2.4, FLuc stim CS inactive and FLuc inhib CS inactive.
Screening CC(O)CNCCCOc1ccc(Cl)cc1C(C)(C)C (configuration not stated) returned PMI activator inactive, Diaphorase inh inactive, Diaph act CS inactive, PMI act satM6P inactive, FLuc stim CS inactive and FLuc inhib CS inactive.
`CC(C)(C)C(=O)Nc1ccc(-c2nc3ccccc3c(=O)o2)cc1` gave PMI activator inactive, Diaphorase inh inactive, Diaph act CS inactive, PMI act satM6P inactive, FLuc stim CS inactive and FLuc inhib CS 96.1.
CC(=O)Nc1cccc(C(=O)NC(C)c2ccc(S(N)(=O)=O)cc2)c1 (configuration not stated) was read as PMI activator inactive, Diaphorase inh inactive, Diaph act CS inactive, PMI act satM6P inactive, FLuc stim CS inactive and FLuc inhib CS inactive.
Cc1[nH]n(-c2ccccc2)c(=O)c1/C=N/Nc1nncc(-c2ccccc2)n1 was read as PMI activator inactive, Diaphorase inh inactive, Diaph act CS inactive, PMI act satM6P inactive, FLuc stim CS inactive and FLuc inhib CS 85.
Screening C=CCNC(=S)/C(=C(/[O-])c1ccc([N+](=O)[O-])cc1)[n+]1ccccc1 returned PMI activator inactive, Diaphorase inh inactive, Diaph act CS inactive, PMI act satM6P inactive, FLuc stim CS inactive and FLuc inhib CS inactive.
